Activity and MIC data for five compounds are collected here from ChEMBL document CHEMBL1138269, “Antimicrobial lexitropsins containing amide, amidine, and alkene linking groups” (J Med Chem, 2007).

Structures are written as SMILES. Values after ≈ are worked out from the molar mass of the structure shown. Active and inactive are the calls of the source. No cut-off for these calls is given here. Some results are limits rather than exact numbers.

In one series the test system is Jurkat. Kind of series: Cytotoxicity against human Jurkat cells. In kind it is cell-based.
A further series concerns L929. Kind of series: Cytotoxicity against mouse L929 cells. It counts as cell-based.
The test system of series [1] is Staphylococcus aureus. Kind of series: Antibacterial activity against methicillin-resistant Staphylococcus aureus clinical isolate 1. It counts as functional. A digest of the protocol: (§1)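 Broth microdilution MIC against clinical S. aureus isolates (incl. MRSA), run per NCCLS guidelines in 96-well plates. Test sample dissolved in sterile water to a 200 µg mL-1 working concentration, then doubling dilutions in Mueller-Hinton broth. Incubated at 37 °C, growth read visually plus resazurin indicator. MIC reported in µg/mL.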

Series [2] concerns Staphylococcus aureus. Kind of series: Antibacterial activity against methicillin-sensitive Staphylococcus aureus NCTC 6571. It counts as functional. The settings on record: Staphylococcus aureus, NCTC 6571; read-out: MIC. The method, boiled down:
(§2)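 Broth microdilution in Mueller-Hinton broth. Samples were dissolved in sterile water to 200 µg mL-1 as the working solution and doubling dilutions were made across rows. Plates were incubated at 37 °C and inspected visually, with resazurin added as growth indicator. MIC reported in µg mL-1.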

For series [3], the system named is Mycolicibacterium fortuitum. Kind of series: Antibacterial activity against Mycobacterium fortuitum NCTC 10394. It counts as functional. The method, boiled down: as §2
Series [4] deals with Staphylococcus aureus. Kind of series: Antibacterial activity against methicillin-resistant Staphylococcus aureus clinical isolate 5. In kind it is functional. The method, boiled down: as §1
In series [5] the test system is Staphylococcus aureus. Kind of series: Antibacterial activity against methicillin-resistant Staphylococcus aureus clinical isolate 4. In kind it is functional. A digest of the protocol:
as §1

The subject of series [6] is Staphylococcus aureus. Kind of series: Antibacterial activity against methicillin-resistant Staphylococcus aureus clinical isolate 2. It counts as functional. A digest of the protocol: as §1
The next series relates to Candida albicans. Kind of series: Antifungal activity against Candida albicans NCPF 3179. In kind it is functional. To be noted: Candida albicans; read-out: MIC. A digest of the protocol: (§3)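 Antifungal microdilution in Sabouraud broth. Test sample at 200 µg mL-1 working solution in sterile water was serially doubled down successive rows. Incubation was at 25 °C, followed by visual growth check and addition of resazurin indicator. Read-out is MIC in µg mL-1.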

The subject of another series is A-375. Kind of series: Cytotoxicity against human A375 cells. It counts as cell-based.
In a further series the test system is Enterococcus faecalis. Kind of series: Antibacterial activity against Streptococcus faecalis NCTC 775. It counts as functional. The settings on record: Enterococcus faecalis, NCTC 775; read-out: MIC. A digest of the protocol: as §2
Series [7] has as its system Staphylococcus aureus. Kind of series: Antibacterial activity against Staphylococcus aureus LS1 in mouse at 40 mg/kg, ip. It counts as functional, organism-based. Details: dose 40 mg/kg. A digest of the protocol: (§4)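 Mice of 18-22 g, five per group, were inoculated intravenously with 50 million cfu of S. aureus LS-1, which causes bacteraemia and then joint localization within 3-4 days. A single dose (groups at 60, 40, 20 or 10 mg/kg) was given iv or ip. Joint inflammation was scored, with caliper measurement of affected joint diameter.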

Series [8] in a line: Cytotoxicity against human TE671 cells. In kind it is cell-based. The settings on record: te-671.
A further series relates to H9c2. Kind of series: Cytotoxicity against rat H9C2 cells. It counts as cell-based.
Series [9] concerns Staphylococcus aureus. Kind of series: Antibacterial activity against methicillin-resistant Staphylococcus aureus clinical isolate 3. In kind it is functional. A digest of the protocol:
as §1

The test system of a further series is Aspergillus niger. Kind of series: Antifungal activity against Aspergillus niger IMI 149007. In kind it is functional. The method, boiled down: as §3
Series [10] relates to Staphylococcus aureus. Kind of series: Antibacterial activity against Staphylococcus aureus LS1 in mouse at 20 mg/kg, ip. In kind it is functional, organism-based. Details: dose 20 mg/kg. A digest of the protocol:
as §4

A further series deals with HS27. Kind of series: Cytotoxicity against human HS27 cells. In kind it is cell-based.

What is called MIC is the lowest concentration found to suppress growth. Regarding `COc1ccc(/C=C/c2ccc(C(=O)Nc3cc(C(=O)Nc4cc(C(=O)NCCN5CCOCC5)n(C)c4)n(C)c3)cn2)cc1`, the Activity entry (with Jurkat; with L929; with A-375; in [8]; in the series with H9c2) was “Non-toxic” each time. For the same compound, the MIC against Staphylococcus aureus [1] turned out to be 0.5 µg/mL (≈ 0.817 µM); in the series on Staphylococcus aureus [2] it was 6 µg/mL (≈ 9.81 µM); in [3], 50 µg/mL (≈ 81.7 µM); in the series on Staphylococcus aureus [4], 0.5 µg/mL (≈ 0.817 µM); in the series on Staphylococcus aureus [5], 2 µg/mL (≈ 3.27 µM); in the series with Staphylococcus aureus [6], 4 µg/mL (≈ 6.54 µM). The MIC with Candida albicans was 25 µg/mL (≈ 40.9 µM); in the series on Enterococcus faecalis it was 6 µg/mL (≈ 9.81 µM); against Staphylococcus aureus [9], 2 µg/mL (≈ 3.27 µM); in the series on Aspergillus niger it was 50 µg/mL (≈ 81.7 µM). In addition, in the series on Staphylococcus aureus [7], the outcome was Active.

Turning to `Cn1cc(NC(=O)c2cc(NC(=O)c3ccc(/C=C/c4cnc5ccccc5c4)cc3)cn2C)cc1C(=O)NCCN1CCOCC1` [MGB-BP-3], the Activity result with L929 and in the series on HS27 was “Non-toxic” each time. The result in the series on Staphylococcus aureus [10] was Active. Besides, the MIC came out at 0.12 µg/mL (≈ 0.19 µM) in the series with Staphylococcus aureus [1]; 3 µg/mL (≈ 4.75 µM) with Staphylococcus aureus [2]; 50 µg/mL (≈ 79.1 µM) in series [3]; 0.12 µg/mL (≈ 0.19 µM) in the series on Staphylococcus aureus [4]; 0.25 µg/mL (≈ 0.396 µM) against Staphylococcus aureus [5]; 0.25 µg/mL (≈ 0.396 µM) against Staphylococcus aureus [6]. The minimal inhibitory concentration (MIC) in the series on Candida albicans worked out at 50 µg/mL (≈ 79.1 µM); in the series on Enterococcus faecalis, 25 µg/mL (≈ 39.6 µM); in the series with Staphylococcus aureus [9] it was 0.12 µg/mL (≈ 0.19 µM); with Aspergillus niger, 25 µg/mL (≈ 39.6 µM).

`CC(=N)Nc1cc(C(=O)Nc2cc(C(=O)Nc3nc(C(=O)NCCN4CCOCC4)c(C(C)C)s3)n(C)c2)n(C)c1`: the minimum inhibitory concentration (MIC) is 64 µg/mL (≈ 110 µM) against Staphylococcus aureus [1]; above 50 µg/mL in the series on Staphylococcus aureus [2]; above 50 µg/mL in series [3]; above 64 µg/mL with Staphylococcus aureus [4]; above 64 µg/mL against Staphylococcus aureus [5]; above 64 µg/mL against Staphylococcus aureus [6]. Further, the MIC with Candida albicans was above 50 µg/mL; in the series on Enterococcus faecalis, above 50 µg/mL; with Staphylococcus aureus [9] it was above 64 µg/mL; in the series with Aspergillus niger, above 50 µg/mL.

Take `CC(C)CCc1sc(NC(=O)c2cc(NC(=O)c3cc(/C=C/c4ccc([N+](=O)[O-])cc4)cn3C)cn2C)nc1C(=O)NCCCN(C)C`: the minimal inhibitory concentration (MIC) against Staphylococcus aureus [1] was above 64 µg/mL; in the series with Staphylococcus aureus [2], above 50 µg/mL; in series [3], above 50 µg/mL; in the series on Staphylococcus aureus [4], above 64 µg/mL; against Staphylococcus aureus [5], above 64 µg/mL; in the series on Staphylococcus aureus [6], above 64 µg/mL. In addition, the minimal inhibitory concentration (MIC) in the series on Candida albicans is above 50 µg/mL; in the series on Enterococcus faecalis it was above 50 µg/mL; against Staphylococcus aureus [9] it was above 64 µg/mL; against Aspergillus niger, above 50 µg/mL.

For the compound `COc1cccc(C(=N)Nc2cc(C(=O)Nc3cc(C(=O)Nc4nc(C(=O)NCCN5CCOCC5)c(C(C)C)s4)n(C)c3)n(C)c2)c1`, the MIC in the series on Staphylococcus aureus [1] is 16 µg/mL (≈ 23.7 µM); with Staphylococcus aureus [2] it was above 50 µg/mL; in [3] it was above 50 µg/mL; against Staphylococcus aureus [4], 32 µg/mL (≈ 47.4 µM); in the series with Staphylococcus aureus [5], 32 µg/mL (≈ 47.4 µM); in the series with Staphylococcus aureus [6], 64 µg/mL (≈ 94.7 µM). Moreover, the MIC is above 50 µg/mL in the series on Candida albicans, above 50 µg/mL in the series with Enterococcus faecalis, 32 µg/mL (≈ 47.4 µM) against Staphylococcus aureus [9] and above 50 µg/mL with Aspergillus niger.
